Experimental data published in ChEMBL document CHEMBL1799933, “Discovery of a selective allosteric M1 receptor modulator with suitable development properties based on a quinolizidinone carboxylic acid scaffold” (J Med Chem, 2011).
Substitutions are numbered along the chain they refer to. Activity calls are given as the source filed them. The rule behind the calls is not given here.

Key:
[1] = molecular target: T1, Muscarinic acetylcholine receptor M1 (Homo sapiens) (UniProt P11229); assay: Agonist activity at human muscarinic M1 receptor expressed in CHONFAT cells assessed as enhancement of acetylcholine-induced calcium mobilization preincubated for 4 mins measured after 1 hr by FLIPR assay; assay type: functional, cell-based
T1 sequence (whole entry): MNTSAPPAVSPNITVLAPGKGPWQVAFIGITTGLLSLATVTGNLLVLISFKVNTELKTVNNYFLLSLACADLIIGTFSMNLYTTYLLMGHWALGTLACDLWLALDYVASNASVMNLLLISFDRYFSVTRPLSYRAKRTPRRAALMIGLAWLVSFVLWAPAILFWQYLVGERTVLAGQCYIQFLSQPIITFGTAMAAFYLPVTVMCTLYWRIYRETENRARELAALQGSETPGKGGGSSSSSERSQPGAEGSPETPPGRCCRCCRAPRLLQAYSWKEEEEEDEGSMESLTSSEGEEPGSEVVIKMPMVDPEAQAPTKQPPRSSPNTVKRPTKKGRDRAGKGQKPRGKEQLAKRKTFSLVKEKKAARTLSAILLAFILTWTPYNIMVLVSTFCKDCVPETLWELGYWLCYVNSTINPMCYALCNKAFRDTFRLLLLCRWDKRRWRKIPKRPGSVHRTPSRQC
Procedure, shortened: (§1)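 CHO-NFAT cells expressing the named muscarinic receptor (human M1–M4; rhesus, dog or rat M1 in CHO-K1) were plated at 25,000 cells/well and grown overnight at 37 °C, 6% CO2. Cells were loaded with 1 μM Fluo-4AM for 1 h, washed, and preincubated 4 min with serially diluted compound (final DMSO 0.67%). They were then stimulated 4 min with an EC20 of ACh, and Ca2+ flux was read by FLIPR384.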

[2] = Passive permeability of the compound at 5 uM; assay type: ADME; conditions: not told
[3] = Half life in rat at 3 mg/kg, po and 1 mg/kg, iv; assay type: ADME, organism-based; conditions: in vivo
Procedure, shortened: (§2)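 Rats (n = 2) dosed orally at 3 mg/kg and IV at 1 mg/kg. Interanimal variability under 20% for all values.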

[4] = Clearance in rat at 3 mg/kg, po and 1 mg/kg, iv; assay type: ADME, organism-based; conditions: in vivo; procedure, shortened: as §2
[5] = Metabolic stability in rat NADPH-fortified hepatic microsomes assessed as oxidative metabolism; assay type: ADME, Liver
Procedure, shortened: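 Compound incubated with NADPH-fortified hepatic microsomes from rat, dog, monkey or human. Oxidative metabolism monitored.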

[6] = molecular target: T1, Muscarinic acetylcholine receptor M1 (Homo sapiens); assay: Positive allosteric modulation of human muscarinic M1 receptor expressed in CHONFAT cells assessed as potentiation of acetylcholine-induced calcium mobilization at 1 uM preincubated for 4 mins measured after 1 hr by FLIPR assay relative to control; assay type: functional, cell-based
Procedure, shortened: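 CHO-NFAT cells expressing human M1, 25,000 cells/well, grown overnight at 37 °C, 6% CO2. Washed in HBSS with 20 mM Hepes, 2.5 mM probenecid, 0.1% BSA, then loaded with 1 μM Fluo-4AM for 1 h at 37 °C. Compound preincubated 4 min (final DMSO 0.67%), then serially diluted ACh added for 4 min. Ca2+ flux read by FLIPR384; fold leftward shift of the ACh dose-response curve.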

[7] = molecular target: T2, Muscarinic acetylcholine receptor M1 (Rattus norvegicus) (UniProt P08482); assay: Agonist activity at rat muscarinic M1 receptor expressed in CHOK1 cells assessed as potentiation of acetylcholine-induced calcium mobilization preincubated for 4 mins measured after 1 hr by FLIPR assay; assay type: functional, cell-based; conditions: CHO-K1; procedure, shortened: as §1
T2 sequence (whole entry): T1 sequence (whole entry) with A5V, T254S, P309S, R320K, A337G, I413V

[8] = molecular target: T3, Muscarinic acetylcholine receptor M1 (Macaca mulatta) (UniProt P56489); assay: Agonist activity at rhesus monkey muscarinic M1 receptor expressed in CHOK1 cells assessed as potentiation of acetylcholine-induced calcium mobilization preincubated for 4 mins measured after 1 hr by FLIPR assay; assay type: functional, cell-based; conditions: CHO-K1; procedure, shortened: as §1
T3 sequence (whole entry): T1 sequence (whole entry) with A265P, E277D

Mus musculus = assay: Antiamnesic activity against scopolamine-induced dementia in B6SJL mouse assessed as increase in freezing behavior at 30 mg/kg, ip after 24 hrs; assay type: functional, organism-based; set-up: dose 30 mg/kg
Procedure, shortened: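 Male B6SJL mice, 10 weeks old and naive (n = 12–16/group), were given compound IP in 5% beta-cyclodextrin and/or scopolamine 0.3 mg/kg in 0.9% saline 30 min before training. Training was 2 tone (3 kHz, 85 dB, 30 s)–footshock (0.5 mA, 1 s) pairings 2 min apart. Freezing in the same chamber was video-scored 24 h later.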

N#CC1(c2ccccn2)CCN(Cc2cc(C(=O)O)c(=O)n3ccccc23)CC1 [MSD-M1PAM]
IP [1]: 135 nM | Papp at 5 µM [2]: 18 ×10⁻⁶ cm/s | half-life [3]: 1.7 h | clearance [4]: 13.5 mL/min/kg | Stability [5]: Stable | fold change (FC) [6]: 146 | IP [7]: 89 nM | IP [8]: 49 nM | Activity (Mus musculus): Active
